The record followed here is ChEMBL document CHEMBL1687700, “Discovery of an Orally Efficacious Imidazo[5,1-f][1,2,4]triazine Dual Inhibitor of IGF-1R and IR” (ACS Med Chem Lett, 2010).

Calls of active or inactive are those of the source. The calls are words filed in the database; no cut-off is given here.

Data set [1] deals with Mus musculus. The experiment in a line: Increase in blood glucose level in CD-1 nu/nu mouse at 10 mg/kg, po upto 8 hrs. In kind it is functional, organism-based. Details: dose 10 mg/kg. Put shortly: (§1)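 Blood glucose measured in GEO xenograft mice after the last dose of a 14-day oral dosing study, over a time course to 24 h.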
Data set [2] deals with Mus musculus. The experiment in a line: Increase in blood glucose level in CD-1 nu/nu mouse at 10 mg/kg, po after 24 hrs. In kind it is functional, organism-based. Details: dose 10 mg/kg. Put shortly: as §1
The target in data set [3] is RAC-alpha serine/threonine-protein kinase (Homo sapiens) (UniProt P31749). The experiment in a line: Inhibition of AKT phosphorylation in human GEO cells. Format: cell-based.
RAC-alpha serine/threonine-protein kinase (Homo sapiens), sequence (P31749 whole entry): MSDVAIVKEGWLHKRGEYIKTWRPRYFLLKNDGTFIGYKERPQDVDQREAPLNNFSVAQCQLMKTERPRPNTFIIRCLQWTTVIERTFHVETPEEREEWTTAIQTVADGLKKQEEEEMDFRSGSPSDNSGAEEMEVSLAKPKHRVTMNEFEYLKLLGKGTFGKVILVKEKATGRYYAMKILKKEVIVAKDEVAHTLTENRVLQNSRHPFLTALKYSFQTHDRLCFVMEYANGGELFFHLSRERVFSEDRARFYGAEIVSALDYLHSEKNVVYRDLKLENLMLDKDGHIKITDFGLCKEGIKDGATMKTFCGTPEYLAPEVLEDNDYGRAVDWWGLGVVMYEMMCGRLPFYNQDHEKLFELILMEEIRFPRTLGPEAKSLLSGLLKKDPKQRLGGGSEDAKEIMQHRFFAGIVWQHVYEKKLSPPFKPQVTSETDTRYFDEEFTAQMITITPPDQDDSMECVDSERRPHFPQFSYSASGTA
Data set [4] concerns Mus musculus. The experiment in a line: Inhibition of human IGF1R phosphorylation in human GEO cells xenografted in CD-1 nu/nu mouse assessed as sustained inhibition measured 24 hrs post last dose at 20 mg/kg, po qd administered for 14 days. In general terms: Xenograft models place foreign cells or tissue in a host animal.
A short description of data set [5]: Cmax in CD-1 mouse plasma at 25 mg/kg, po administered as single dose. In kind it is ADME, organism-based. Further details: dose 25 mg/kg, route oral.
The nature of data set [6]: Permeability of the compound by PAMPA assay at pH 7.4. Format: ADME. Particulars: read-out: permeability. Put shortly: (§2)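 Parallel artificial membrane permeability assay run at pH 5.0 and pH 7.4; permeability reported in nm/s.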
Data set [7] is described as follows: Oral bioavailability in CD-1 mouse at 25 mg/kg, po administered as single dose. Format: ADME, organism-based. The note with it: CD-1, mouse, in vivo.
Data set [8] in a line: Clearance in CD-1 mouse at 5 mg/kg, iv administered as single dose. Further details: dose 5 mg/kg, route intravenous. In kind it is ADME, organism-based. The note with it: in vivo.
Data set [9] can be described thus: Volume of distribution at steady state in CD-1 mouse at 5 mg/kg, iv administered as single dose. The note with it: in vivo, read-out: Vdss. Details: dose 5 mg/kg, route intravenous. Format: ADME, organism-based.
A short description of data set [10]: Permeability of the compound by PAMPA assay at pH 5.0. Format: ADME. Particulars: read-out: permeability. The method, boiled down: as §2

As a reminder, the Cmax is the maximum level reached in the sampled fluid or tissue. By bioavailability is commonly meant the share of a dose that reaches the circulation, judged against a reference dose that is usually intravenous. Higher therefore signals good availability. As a reminder, the clearance is the rate of elimination divided by the concentration. Low readings indicate inefficient removal, high ones efficient removal.

Take `C[C@]1(O)C[C@@H](c2nc(-c3ccc4ccc(-c5ccccc5)nc4c3F)c3c(N)ncnn32)C1`: the outcome with Mus musculus [1] was Active. The result with Mus musculus [2] was inactive. For the same compound, the inhibition result (in data set [3]; in the data set with Mus musculus [4]) was “Active” each time.

Consider `CN1CCN([C@H]2C[C@@H](c3nc(-c4ccc5ccc(-c6ccccc6)nc5c4F)c4c(N)ncnn43)C2)CC1`, for which the Cmax in [5] came to 1.9 µM. Also, the Papp in data set [6] is 672 nm/s; in [10], 145 nm/s. Also, the bioavailability in data set [7] was determined as 27%. The compound further had a clearance in [8] of 1.26 L/h/kg. Moreover, the Vd in [9] came out at 4.9 L/kg.
